Screens (PubChem BioAssay)
Sampled rows, rich in hits. Any-hit rate of the full collection: about 4.5%.
TAAR1 ag = human TAAR1 agonists, primary screen, Fluo-8 calcium fluorescence, CHO RD-HGA16 cells | AID 624467, 2012 | Trace amine-associated receptor 1 (Homo sapiens), Q96RJ0 | vehicle wells 0%, saturating PEA agonist 100% | 360,000 compounds, 0.99% hits | activation, % at 3 µM;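 active means activation above the mean activation of all test compounds in the run plus 3 SD, cut at about 38% in these data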
Target sequence (Q96RJ0 whole entry, looked up): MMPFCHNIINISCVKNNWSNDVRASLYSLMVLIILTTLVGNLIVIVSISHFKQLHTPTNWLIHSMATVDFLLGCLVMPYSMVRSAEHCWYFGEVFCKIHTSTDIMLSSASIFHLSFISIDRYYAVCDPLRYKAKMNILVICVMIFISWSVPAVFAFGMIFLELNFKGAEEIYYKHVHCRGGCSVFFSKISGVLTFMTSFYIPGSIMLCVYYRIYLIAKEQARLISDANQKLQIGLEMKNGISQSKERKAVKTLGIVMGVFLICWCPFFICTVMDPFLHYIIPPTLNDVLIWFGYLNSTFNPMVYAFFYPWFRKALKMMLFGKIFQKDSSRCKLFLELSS
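Signal – calcium-sensitive Fluo-8 signal, excitation 470-495, emission 515-575 nm · System – RD-HGA16 (CHO) cells co-expressing Gα16 and hTAAR1 · Incubation – 17-24 h seeding, 75 min 37 °C dye, 30 min RT · Compound dosing – 3 µM single concentration · Repeats – no replicates (n 1)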
GPR7 antagonist = GPR7 receptor antagonists, primary screen, cell-based, fluorescence, single concentration; inhibition, % at 4.4 µM; 290,000 compounds, 1.1% hits; GPR7-expressing cells, fluorescence antagonist assay; AID 1861, 2009; in the data active means inhibition above about 16%, passing the limit was not always enough;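 further: cells stimulated with the agonist NPW; 0% = agonist with vehicle and 100% = vehicle without agonist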
Target sequence (P48145 whole entry, looked up): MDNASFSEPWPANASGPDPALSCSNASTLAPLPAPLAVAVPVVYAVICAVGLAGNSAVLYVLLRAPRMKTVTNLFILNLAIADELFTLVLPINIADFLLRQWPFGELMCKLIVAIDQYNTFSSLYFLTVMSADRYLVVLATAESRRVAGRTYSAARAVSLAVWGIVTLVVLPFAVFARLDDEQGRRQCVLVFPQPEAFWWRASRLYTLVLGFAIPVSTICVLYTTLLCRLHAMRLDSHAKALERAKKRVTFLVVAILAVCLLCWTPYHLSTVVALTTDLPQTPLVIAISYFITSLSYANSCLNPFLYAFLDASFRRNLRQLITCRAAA
TAAR1 antagonist = human TAAR1 antagonists, primary screen, Fluo-8 calcium fluorescence, CHO RD-HGA16 cells | Trace amine-associated receptor 1 (Homo sapiens), Q96RJ0 | antagonist | AID 624466, 2012 | inhibition, % at 3 µM | 360,000 compounds, 1.5% hits;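 active means inhibition above a per-plate cutoff, the mean inhibition of test compounds on that plate plus 3 SD, cut at about 49% in these data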;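 further: 0% = DMSO plus EC80 beta-PEA response and 100% = DMSO alone without agonist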
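Material: RD-HGA16 CHO cells with stable hTAAR1 and Gα16; Dosing: single nominal final test compound concentration of 3 µM; Schedule: seeding 17-24 h prior, 75-min 37 °C, 30-min RT dye loading; Detection: kinetic Fluo-8 calcium fluorescence measurement; Measure: % inhibition from peak post-agonist over basal fluorescence ratio; Benchmarks: vehicle and agonist controls.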
OX1R antag-1 = OX1R (HCRTR1) antagonists, primary screen, fluorescence, CHO/OX1R cells, Fluo-8 calcium, orexin A. 330,000 compounds, 0.43% hits. inhibition, % at 5 µM. Orexin/Hypocretin receptor type 1 (Homo sapiens), O43613. Fluo-8 calcium fluorescence;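 active means inhibition above its plate's threshold, mean inhibition of all tested compounds on the plate plus 3 SD, cut at about 37% in these data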;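 further: 0% = orexin A challenge wells and 100% = SB-334867-A antagonist wells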
CHO parental Ca = ATP-evoked calcium signal inhibitors, parental CHO, primary screen, counter-screen for OX1R antagonist project, cell-based, fluorescence, Fluo-8 calcium dye; inhibition, % at 5.6 µM; parental CHO-K1, ATP-induced calcium, Fluo-8 fluorescence; 330,000 compounds, 0.63% hits; AID 463079, 2010;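 active means inhibition above that plate's mean sample inhibition plus 3 SD, cut at about 26% in these data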;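 further: 0% = ATP-challenged DMSO wells and 100% = DMSO wells without ATP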
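Test system: untransfected parental CHO cell line; also added: ATP stimulus; dosing: 5.6 µM, single dose; signal: calcium-sensitive Fluo-8 fluorescence; measure: percent inhibition of ATP-evoked calcium rise, normalized to controls; benchmarks: low control ATP plus DMSO, high control DMSO only; replication: one well per compound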
OX1R antag-2 = antagonists of human orexin 1 receptor (OX1R); Orexin/Hypocretin receptor type 1 (Homo sapiens), O43613; inhibition, % at 6.6 µM; OX1R-expressing cells, FRET antagonist read-out; 330,000 compounds, 1.8% hits; in the data active means inhibition mostly above about 38%, no sharp cut-off; inactive means mostly below about 40%;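 further: 0% = agonist challenge alone and 100% = reference antagonist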
Starred values were filed as active, the others as inactive; . = no result shown.

SMILES	TAAR1 ag	GPR7 antagonist	TAAR1 antagonist	OX1R antag-1	CHO parental Ca	OX1R antag-2
CN1CCN(NC(=O)c2ccc(Br)c(S(=O)(=O)N3CCOCC3)c2)CC1	0	9	8	7	-7	3
CCOc1ccc2nc(N3C(=O)/C(=C/c4ccc(Cl)cc4)NC3=S)sc2c1	1	-4	2	.	.	.
CC(C)c1ccc(NC(=O)NC2(C(=O)NCc3cccnc3)CCCCC2)cc1	11	3	-24	-16	-9	2
C=CCOc1ccc(/C=N/NC(=O)c2cc3c(OC)cc(OC)cc3[nH]2)cc1	7	-20	35	14	-20	48*
CS(=O)(=O)N1CCCC(C(=O)Nc2ccc3c(c2)OCCO3)C1 (stereo unspecified)	9	-7	7	-19	-2	14
CC(C)NC(=O)N(C)C[C@H]1Oc2ccc(NC(=O)Cc3ccccc3)cc2C(=O)N([C@H](C)CO)C[C@@H]1C	2	.	-20	-3	0	1
CC(C)(C)NC(=O)C1CCC(CNS(=O)(=O)c2cccc3nsnc23)CC1 (stereo unspecified)	42*	-15	76*	-13	-4	39
O=[N+]([O-])c1nn(-c2ccc3c(c2)OCCO3)n(O)c1=NCCCO	7	3	-3	-19	5	74*
O=C(Nc1ccccc1Br)c1cccc2ccccc12	3	.	1	-23	-24	14
CC(C)n1ncc2c(C(=O)NCCOc3ccccc3F)cc(C3CC3)nc21	2	.	50*	-24	-28	11
COc1ccc(-c2ncn(CCc3ccccc3OC)c2CC(C)C)cc1	21	.	33	.	.	.
O=C(Nc1ccc(Oc2ccccc2)cc1)c1csc([C@@H]2O[C@H](CO)[C@@H](O)[C@H]2O)n1	8	.	59*	.	.	.
COc1cc(CNC(=O)c2cc(-c3cc(F)ccc3OCC3CCCO3)n[nH]2)cc(OC)c1 (stereo unspecified)	5	.	53*	.	.	.
Cc1ccc(NC(=O)c2ccc(CSc3nnc(C)s3)cc2)cc1	18	1	24	-1	40*	10
O=C(Nc1nccs1)c1cc(-c2ccccc2)nn1-c1ccccc1	0	-3	-5	-9	-9	15
COc1ccc(C(=O)NCc2cc(C)nc3ccccc23)cc1OC	0	-2	-20	0	-11	33
CC(=O)c1c(C)[nH]c(C(=O)OCC(=O)c2c[nH]c3ccccc23)c1C	12	.	43	21	-2	12
Cc1cccc(N2CCN(C(=O)c3[nH]c(C(F)(F)F)nc3-c3ccccc3)CC2)c1C	8	.	-5	.	.	.
COc1ccccc1N1CCN(c2ccc(N3C(=O)CCC3=O)cc2[N+](=O)[O-])CC1	5	-13	9	11	57*	54
COc1ccc(C(=O)NCCc2cccc(Cl)c2)cc1OC1CCN(C(C)=O)CC1	2	8	4	-75	-16	6
Cc1cccc(C)c1NC(=O)Cn1nc(-c2ccc(Cl)s2)ccc1=O	1	14	-3	-6	-16	10
CCOC(=O)C(C)Oc1cccc2c(=O)n(CC(=O)NCCc3ccccc3)ccc12 (stereo unspecified)	0	11	-13	-16	1	26
CCN(CC)c1ccc(/C=N\NC(=O)c2cccc3cc[nH]c23)cc1	0	1	4	-2	-16	51*
O=C(NNC(=O)c1cc2ccccc2oc1=O)c1ccccc1[N+](=O)[O-]	2	-8	-9	-11	-4	77*
COC/C=C/C1=CC2=CC(=O)C(C)(OC(=O)c3cnc4ccccc4n3)C(=O)C2=CN1C1CCCC1 (stereo unspecified)	.	.	.	-27	-16	25
SMILES	TAAR1 ag	GPR7 antagonist	TAAR1 antagonist	OX1R antag-1	CHO parental Ca	OX1R antag-2
C[C@H]1Cn2cnc(C(=O)Nc3ccc(CNC(=O)OC(C)(C)C)cc3)c2C(=O)N1	6	.	13	.	.	.
Cc1c(C(=O)O)c(=O)n(-c2ccccc2)n1-c1ccccc1	2	-2	-4	4	-13	15
COc1cc2ccccc2cc1C(=O)OCc1nc2ccsc2c(=O)[nH]1	7	.	25	-7	-22	35*
COc1ccc(-c2ccc(C(=O)Nc3cccc(NS(C)(=O)=O)c3)c3occc23)c(C)c1	3	.	71*	.	.	.
COC(=O)CC#C[C@H](C)[C@@H](NS(C)(=O)=O)C1CCCCC1	0	.	-3	.	.	.
COc1ccc(C)cc1NC(=O)c1nn(C)c(C(=O)Nc2cc(C)ccc2OC)c1[N+](=O)[O-]	4	-20	-30	-5	-17	34*
O=C(CCCN1C(=O)/C(=C/c2cccs2)SC1=S)Nc1cccc(C(=O)O)c1	11	-7	2	7	-10	33
CC(=O)c1c(C)n(-c2cccc(Cl)c2)c2ccc(O)cc12	4	15	51*	-18	-14	26
CCOC(=O)c1c(C)[nH]c(C(=O)COC(=O)CN2C(=O)C3CCCCC3C2=O)c1C (stereo unspecified)	12	7	8	-27	-12	18
NC(=O)c1cccc(-c2cnc3c(Nc4cccc(OC(F)(F)C(F)F)c4)nccn23)c1	2	.	42	.	.	.
COc1ccccc1-[n+]1c(C)cc(/C=C2\Sc3ccccc3N2C)cc1C	22	5	30	62*	69*	39
CC(CC(=O)Nc1ncc([N+](=O)[O-])s1)c1ccccc1 (stereo unspecified)	3	9	13	-11	4	35*
COc1ccc(CCN2C(=O)CSC2=Nc2ccc(C(C)C)cc2)cc1OC	22	5	46	20	29*	4
O=C(CS(=O)(=O)c1ccccc1)c1ccc2c(c1)OCCO2	3	18*	-4	0	1	44
CCOc1cc(CNC(=O)CCCn2c(=O)c3cccn3c3cccnc32)cc(OCC)c1OCC	2	-21	5	4	-19	68*
COc1ccc(C2C3=C(Nc4ncnn42)c2ccccc2CCC3)cc1 (stereo unspecified)	1	-9	-1	-18	-7	13
C(=N\Nc1nc2ccccc2s1)/c1ccc2c(c1)OCO2	5	-7	1	5	-6	75*
COCCC(=O)N1CCOCC1c1cc(C(=O)Nc2ccccc2)no1 (stereo unspecified)	9	.	-29	.	.	.
CCCCC(C(=O)NC(C)c1ccccc1)C(=O)NC(C)c1ccccc1 (stereo unspecified)	8	-15	-3	13	-16	57*
COc1cc(/C=N/Nc2snc(SC)c2C#N)ccc1O	37	21	24	45	-11	81*
COc1ccc(NC(=O)c2cc3c(=O)n(C)c4ccccc4c3n2C)cc1OC	4	-8	5	-21	-11	43*
